NR2E3 ag-1: activates human NR2E3 receptor; Q9Y5X4; CHO-S Gal4-NCOR/VP16-NR2E3 two-hybrid, luciferase; inhibition of corepressor binding, % at 3.98 µM; 360,000 tested, 0.35% active;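 active means inhibition above the mean of all tested compounds plus 3 SD, cut at about 70% in these data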;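 further: 0% = DMSO with NR2E3 transfected cells and 100% = cells lacking NR2E3 construct; higher means lower luciferase signal from less NR2E3 corepressor binding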
MC4R antag cAMP: blocks human MC4R cAMP signaling; P32245; MC4R-expressing cells, MTII-stimulated cAMP, LANCE TR-FRET; inhibition, % at 6.5 µM; 360,000 tested, 0.48% active; AID 540295;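 active means inhibition above its plate's cutoff, the mean of tested wells on that plate plus 3 SD, cut at about 29% in these data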;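 further: 0% = Melanotan II alone and 100% = Melanotan II plus saturating MCL0020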
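Material – human MC4R-expressing U2OS cells · Repeats – no replicates · Detection – TR-FRET with Eu-cAMP and labeled anti-cAMP, 671 nm · Times – compound 30 min, challenge 1 h, detection 1 h · Compound – single nominal compound dose of 6.5 µM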
MC4R ag barr: human MC4R agonism via beta-arrestin. AID 540308. activation, % at 8.9 µM. 360,000 tested, 0.98% active. U2OS MC4R beta-arrestin complementation, luminescence; percent of melanotan II response, DMSO zero;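 active means activation above a per-plate cutoff, the mean activation of sample wells on that plate plus 3 SD, cut at about 8% in these data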
NR2E3 ag-2: agonists of human nuclear receptor NR2E3; Q9Y5X4; 320,000 tested, 0.12% active; AID 2300; inhibition of corepressor binding, % at 4.78 µM; GST-NR2E3/biotin-RetCOR TR-FRET, 1536-well;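 active means percent inhibition above the cutoff of mean plus 3 SD of all tested compounds, set per screening campaign, cut at about 20% in these data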;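 further: 0% = DMSO wells and 100% = biotin wells as full block of FRET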
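system = GST-tagged NR2E3 plus biotinylated RetCOR corepressor | input = 1.35 nM GST-NR2E3 | also added = 7 nM biotin-RetCOR | schedule = 5 h incubation at 4 °C | measured by = TR-FRET with europium anti-GST and streptavidin-D2, 340 nm excitation | read-out = percent loss of FRET ratio relative to control wells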
NR1D1 modulator: modulators of human Rev-erb alpha DNA binding; P20393; Rev-erbα–FITC-DNA binding, fluorescence polarization, 90 min; activity, % at 10 µM; 370,000 tested, 0.79% active; AID 1259318;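 active means activity above about 14%, limit read from the data; passing the limit was not always enough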;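 further: 0% = DMSO wells with 35 nM protein and 100% = DMSO wells with 750 nM protein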
PG9 Ab binder: small molecules binding HIV-1 gp120 antibody PG9; TR-FRET gp120-PG9 antibody binding; inhibition, % at 6.7 µM; 360,000 tested, 0.43% active; in the data active means inhibition above about 8.5%
cAMP nonselect: counter-screen for MC4R antagonists: nonselective cAMP signaling inhibitors. inhibition, % at 6.5 µM. AID 602193. shares compounds with MC4R antag cAMP. parental U2OS, forskolin cAMP, LANCE TR-FRET. 1,600 tested, 26% active;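 active means mean inhibition over triplicates above the low-control well mean plus 3 SD, set per campaign, cut at about 13% in these data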;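 further: signal is single emission at 671 nm which falls as cellular cAMP rises; 0% = forskolin-stimulated wells and 100% = buffer without forskolin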
MC4R antag conf: human MC4R cAMP antagonism confirmation; shares compounds with MC4R antag cAMP; MC4R-expressing cells, MTII-stimulated cAMP, TR-FRET; inhibition, % at 6.5 µM; 1,600 tested, 27% active; AID 602195; in the data active means inhibition above about 29%;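 further: 0% = agonist stimulated wells alone and 100% = agonist stimulated wells plus saturating reference antagonist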
MC4R barr ag: human MC4R beta-arrestin agonism confirmation; AID 602192; shares compounds with MC4R ag barr; U2OS MC4R beta-arrestin recruitment, luminescence; scaled DMSO 0%, Melanotan II 100%; 2,400 tested, 31% active; activation, % at 8.9 µM;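 active means mean activation across replicates above the hit cutoff set in the earlier primary screen, cut at about 8% in these data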
MOR-DOR barr ag: activates mu-delta opioid heterodimer, MC4R agonist counter-screen; shares compounds with MC4R ag barr; U2OS PathHunter beta-arrestin, beta-gal luminescence; percent of deltorphin B response, DMSO zero; activation, % at 9.2 µM; 2,400 tested, 5.8% active; AID 602194;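 active means mean activation across replicates exceeds the hit threshold derived in the earlier primary screen, cut at about 18% in these data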;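 further: 100% = deltorphin B at 0.9 µM final and 0% = DMSO alone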
Target sequence (P35372 whole entry, looked up): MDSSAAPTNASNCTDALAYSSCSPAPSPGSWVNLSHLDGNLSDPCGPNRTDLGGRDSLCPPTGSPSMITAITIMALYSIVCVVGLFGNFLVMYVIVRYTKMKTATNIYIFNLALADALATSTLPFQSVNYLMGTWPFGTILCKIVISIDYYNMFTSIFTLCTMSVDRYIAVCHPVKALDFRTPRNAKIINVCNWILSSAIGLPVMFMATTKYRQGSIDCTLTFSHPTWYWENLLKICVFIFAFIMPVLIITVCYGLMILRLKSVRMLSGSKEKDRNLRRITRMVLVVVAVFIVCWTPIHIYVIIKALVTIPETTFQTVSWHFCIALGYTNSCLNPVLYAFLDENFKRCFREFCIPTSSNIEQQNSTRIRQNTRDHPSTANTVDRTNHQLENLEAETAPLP
Target sequence (P41143 whole entry, looked up): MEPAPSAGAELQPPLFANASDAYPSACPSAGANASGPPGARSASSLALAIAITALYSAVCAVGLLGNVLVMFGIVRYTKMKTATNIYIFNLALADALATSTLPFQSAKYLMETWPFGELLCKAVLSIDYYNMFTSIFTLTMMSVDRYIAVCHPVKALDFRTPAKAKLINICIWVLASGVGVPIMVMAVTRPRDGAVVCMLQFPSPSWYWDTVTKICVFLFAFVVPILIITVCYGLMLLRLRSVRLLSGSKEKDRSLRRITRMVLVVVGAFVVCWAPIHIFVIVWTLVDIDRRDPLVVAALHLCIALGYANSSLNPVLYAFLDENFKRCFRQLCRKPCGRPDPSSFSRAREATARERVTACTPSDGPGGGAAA
NR2E3 ag conf: confirmation of human NR2E3 agonists; shares compounds with NR2E3 ag-1; CHO-S mammalian two-hybrid NR2E3-NCOR, luciferase luminescence; inhibition, % at 3.98 µM; 2,300 tested, 51% active; AID 624378;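 active means average inhibition above a cutoff equal to the mean inhibition of all tested compounds plus one SD, cut at about 70% in these data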;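 further: 0% = DMSO in NR2E3 cells and 100% = DMSO in cells lacking NR2E3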
GAL4-VP16 luc: reduces GAL4-VP16 reporter signal in NR2E3 counterscreen; inhibition, % at 3.98 µM; CHO-S GAL4-VP16 luciferase reporter, luminescence; shares compounds with NR2E3 ag-1; 2,300 tested, 29% active; AID 624379;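 active means mean inhibition above a cutoff equal to the average over all tested compounds plus one standard deviation, cut at about 70% in these data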;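 further: luciferase from a UAS reporter driven by GAL4-VP16 transactivation; 0% = DMSO with VP16-transfected cells and 100% = DMSO with cells lacking VP16; higher means less reporter light so more repression of VP16 activity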
The depositor's hits bear a star; nt = no result shown. Rows were chosen to be rich in hits. Some 2.7% of all compounds tested hit in one or more screens of this group.

SMILES	NR2E3 ag-1	MC4R antag cAMP	MC4R ag barr	NR2E3 ag-2	NR1D1 modulator	PG9 Ab binder	cAMP nonselect	MC4R antag conf	MC4R barr ag	MOR-DOR barr ag	others
Cc1c(C(C)(C)O)[nH]c2cc(C(F)(F)F)ccc12	10	7	2	1	4	0	nt	nt	nt	nt
CCCCCCCCCCC[N+](C)(C)CC/C=C1/c2ccccc2Sc2ccc(Cl)cc21	-5	36*	21*	3	nt	nt	7	30*	25*	19*
CCc1c(C)sc(NC(=O)CC#N)c1C#N	-15	-1	3	2	-10	nt	nt	nt	nt	nt
CC(=O)OC[C@]12CC[C@H]3[C@@](C)(CC[C@H]4C(C)(C)CCC[C@]34C)[C@@H]1CC(C1=CC(=O)OC1O)O2 (some centres undefined)	102*	52*	91*	nt	-6	-1	6	35*	26*	82*	NR2E3 ag conf=100*;GAL4-VP16 luc=100*
COC/C=C/C1=CC(=O)C[C@H](c2ccc3c(c2)OCO3)C1	9	22	-2	-5	1	0	nt	nt	nt	nt
Cc1ccc(C=C(C#N)C(=O)c2ccccc2)cc1	9	nt	nt	nt	-6	2	nt	nt	nt	nt
CC1=C(C(=O)Nc2ccccc2)C(c2coc3ccccc3c2=O)C2=C(CCCC2=O)N1 (centres undefined)	-1	6	1	-2	-1	-1	nt	nt	nt	nt
COC(=O)CSc1nc2ccc(NC(=O)c3ccccc3C(=O)N3CCOCC3)cc2s1	-10	14	-3	-5	-2	1	nt	nt	nt	nt
COc1cccc(N2CCN(c3ncnc4c3[nH]c3ccc(F)cc34)CC2C)c1 (centres undefined)	109*	40*	22*	1	-4	1	26*	51*	nt	nt	NR2E3 ag conf=101*;GAL4-VP16 luc=100*
O=S(=O)(/C(=C\c1ccc(C(F)(F)F)cc1)c1nc2ccccc2[nH]1)c1ccccc1	91*	33*	-1	nt	nt	nt	12	35*	nt	nt	NR2E3 ag conf=96*;GAL4-VP16 luc=-12
CCOc1ccccc1N1CC(C(=O)NNC(=O)c2cc(OC)c(OC)c(OC)c2)CC1=O (centres undefined)	1	4	-1	-1	-2	0	nt	nt	nt	nt
CCCCCCCCCC[N+](C)(C)CC/C=C1/c2ccccc2Sc2ccc(Cl)cc21	7	41*	17*	-1	nt	nt	9	40*	18*	26*
Cc1nnc(-c2cccc(Br)c2)c2cn(-c3ccccc3)nc12	5	21	-2	-2	-3	-1	nt	nt	nt	nt
COc1ccc2oc(=O)c(-c3csc(Nc4cccc(O)c4)n3)cc2c1	-67	30*	13*	0	7	-2	5	2	28*	4
O=C(NC(=S)Nc1ccc(Br)cn1)c1cccs1	-9	23	1	1	-3	1	nt	nt	nt	nt
COc1ccc(/C=N\NS(=O)(=O)c2ccc(Br)cc2)cc1COc1ccccc1[N+](=O)[O-]	10	9	2	-1	-5	-2	nt	nt	nt	nt
O=C(Nc1ccccc1-c1nc2ccccc2[nH]1)c1ccc(N2C(=O)CCC2=O)cc1	13	35*	10*	-4	14	1	-1	27	2	10
O=C(/C=C/c1ccc2c(c1)OCO2)N1CCN(c2ccc(Cl)cc2)CC1	7	29*	13*	-1	4	-3	-3	-17	2	4
C=C1CCc2c([nH]c3ccc(OCC(C)C)cc23)C1=O	-19	45*	14*	nt	-2	-2	12	32*	13*	12
Cc1nnc(-c2cccc(Br)c2)c2cn(-c3cccc(Br)c3)nc12	2	33*	13*	-1	-4	-2	5	29*	6	5
O=C(Nc1ccc2nc(SCc3ccc(Cl)cc3)sc2c1)c1ccccc1C(=O)N1CCOCC1	-5	64*	10.0*	2	2	1	30*	66*	24*	17
CCc1nnc(NS(=O)(=O)c2ccc(NC(=S)NC(=O)/C=C/c3ccc(C(C)C)cc3)cc2)s1	22	29*	24*	0	nt	nt	-2	-6	1	1
COc1ccc(C)cc1NC(=O)Nc1cccc(C)c1	-3	14	-2	0	-3	1	nt	nt	nt	nt
CCCCCCCCCCCCCCCC[N+](C)(C)Cc1ccc(F)cc1	27	42*	16*	nt	-1	-2	-1	32*	31*	13
COc1ccc(C(=O)Nc2nc3ccc(OC)cc3s2)cc1	-136	-4	2	nt	11	0	nt	nt	nt	nt
O=C(NC(Nc1nc2ccc([N+](=O)[O-])cc2s1)(C(F)(F)F)C(F)(F)F)c1ccccc1Cl	98*	33*	1	6	2	-1	6	18	nt	nt	NR2E3 ag conf=97*;GAL4-VP16 luc=90*
CCn1c(=S)sc2c(=O)n(CC(=O)Nc3ccccc3)c(C)nc21	7	-4	2	0	-2	-2	nt	nt	nt	nt
Cc1cccc(C(=O)N2CCN(c3ccc(N4CCOCC4)nn3)CC2)c1	-13	15	-2	-1	-3	1	nt	nt	nt	nt
Cc1ccc2oc(C(=O)N(Cc3nccn3C)C(C)C)c(C)c2c1	6	2	-4	-2	-4	-2	nt	nt	nt	nt
COCC(=O)Oc1cc(-c2ccc(C)cc2C)c(OC(=O)COC)c(-c2ccc(C)cc2C)c1	69	30*	0	nt	-3	-1	8	6	nt	nt	NR2E3 ag conf=24;GAL4-VP16 luc=8

Bioassay records from PubChem BioAssay.
